# rCAG binder – binders of r(CAG) RNA repeats, primary screen, biochemical, fluorescence; r(CAG) RNA repeat, TO-PRO-1 dye displacement fluorescence; inhibition, % at 3 µM; 370,000 compounds, 1.3% hits; AID 651821, 2012;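 active = inhibition above the plate cutoff, the mean of all test compounds on that plate plus 3 SD, cut at about 35% in these data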;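 also: 0% = DMSO alone and 100% = 100 µM mitoxantrone as full dye displacement; higher means more dye released from RNA so lower well fluorescence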
# SIAE primary – human SIAE inhibitors, primary screen, biochemical, fluorescence polarization, FP-Rh probe, 1536-well HTS. SIAE FP-Rh probe binding. AID 1053197, 2014. Sialate O-acetylesterase (Homo sapiens), Q9HAT2. inhibition, % at 9.66 µM. 370,000 compounds, 0.69% hits;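 active = inhibition above a cutoff: mean of compounds within the control limits plus 3 SD of those, cut at about 17% in these data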;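 also: 0% = plate median of compound wells and 100% = probe without SIAE protein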
# Target sequence (Q9HAT2 whole entry, looked up): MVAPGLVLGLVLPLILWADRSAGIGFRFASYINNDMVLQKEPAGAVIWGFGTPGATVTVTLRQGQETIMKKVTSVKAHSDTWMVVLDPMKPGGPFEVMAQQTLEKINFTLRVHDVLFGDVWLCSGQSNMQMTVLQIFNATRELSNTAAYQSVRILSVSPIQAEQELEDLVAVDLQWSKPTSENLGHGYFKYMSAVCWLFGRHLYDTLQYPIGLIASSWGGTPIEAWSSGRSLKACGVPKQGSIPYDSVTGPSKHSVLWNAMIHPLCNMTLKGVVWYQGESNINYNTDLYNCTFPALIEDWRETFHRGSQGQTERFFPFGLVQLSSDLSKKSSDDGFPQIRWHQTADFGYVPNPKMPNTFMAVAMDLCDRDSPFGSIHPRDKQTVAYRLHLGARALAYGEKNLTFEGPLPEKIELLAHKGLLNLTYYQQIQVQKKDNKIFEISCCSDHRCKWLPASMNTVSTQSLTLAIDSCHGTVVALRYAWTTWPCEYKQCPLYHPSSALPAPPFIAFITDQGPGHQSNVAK
# mABHD4 FP – ABHD4 inhibitors, primary screen, biochemical, fluorescence polarization, mouse. (Lyso)-N-acylphosphatidylethanolamine lipase (Mus musculus), Q8VD66. purified mABHD4, FP-Rh probe fluorescence polarization. inhibition, % at 8.92 µM. 370,000 compounds, 0.54% hits;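 active = inhibition exceeding the mean over every tested compound plus 3 SD, cut at about 30% in these data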;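 also: 0% = plate median of compound wells and 100% = S159A mutant with DMSO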
#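 Test system: mouse ABHD4 enzyme, wild type. Reagent: FP-Rh fluorescent activity-based probe, added after compound pre-incubation. Timing: pre-incubation 45 min, probe exposure 60 min, at 25 °C. Technique: FP readout, ex 525 nm / em 598 nm. Benchmarks: high control S159A mutant with DMSO, low control median of compound wells.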
# PRMT1 inh – PRMT1 methyltransferase inhibitors, primary screen, biochemical, fluorescence polarization; Protein arginine N-methyltransferase 1 (Homo sapiens), Q99873; recombinant PRMT1, activity-based probe fluorescence polarization; inhibition, % at 2.79 µM; 370,000 compounds, 1.3% hits; AID 652257, 2013;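 active = inhibition above about 21% made by adding two undisclosed values, limit read from the data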
# HTRA1 inhibitor – HTRA1 serine protease inhibitors, primary screen, biochemical, fluorescence polarization, HTS; Q92743; recombinant HTRA1, FP-rhodamine activity-based probe; inhibition, % at 5.96 µM; 340,000 compounds, 0.5% hits; AID 504803, 2011; in the data active = inhibition above about 36%;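 also: 0% = enzyme with DMSO and 100% = wells lacking enzyme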
# PRMT1 confirm – PRMT1 methyltransferase inhibitors, confirmation, biochemical, fluorescence polarization, triplicate | 3,300 compounds, 42% hits | recombinant His-PRMT1, activity-based probe fluorescence polarization | inhibition, % at 2.79 µM | shares compounds with PRMT1 inh;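 active = mean inhibition across replicates above the hit cutoff derived for the earlier primary screen, cut at about 22% in these data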
# * marks the source's active call; other numbers are inactive results; . = no result given. Rows were chosen to be rich in hits. Some 3.3% of all compounds tested hit in one or more screens of this group.
SMILES,rCAG binder,SIAE primary,mABHD4 FP,PRMT1 inh,HTRA1 inhibitor,PRMT1 confirm
CC(=NNc1ccc2ccccc2n1)c1ccccn1,2,5,3,-4,.,.
Nc1ccc(Oc2ccc(F)cc2)nc1,-10,-1,18,26*,-4,-3
COc1ccc(/C=C/C(=O)OCC(=O)Nc2ccc3c(c2)OCO3)cc1,3,3,-3,1,4,.
CN=Cc1sc2ccccc2c1O,-3,-10,1,52*,4,27*
CCc1ccc(-c2cn(C3CCCCC3)c(=S)[nH]2)cc1,3,4,25,29*,-2,15
Cc1cccc(-c2nnc(SCC(=O)Nc3ccc(-c4nc5ccc(C)cc5s4)cc3)n2Cc2ccco2)c1,24,-21,-22,41*,.,1
O=C1CC(Nc2ccc(N3CCOCC3)cc2)C(=O)N1c1ccccc1 (stereo not drawn),.,.,.,.,14,.
O=C(CC(SCCO)c1ccc2c(c1)OCO2)c1ccco1 (stereo not drawn),7,-3,7,39*,-1,44*
CCC1(O)C(=O)OCc2c1cc1n(c2=O)Cc2cc3cc(O)ccc3nc2-1 (stereo not drawn),-63,14,0,28*,6,31*
O=[N+]([O-])c1ccc(Cl)c(C2Nc3cccc4cccc(c34)N2)c1,17,8,28,53*,32,26*
CC(C)(C)c1ccc(CC(=O)N2CCC2(C)C(=O)NS(=O)(=O)c2cccc(C#N)c2)cc1 (stereo not drawn),30,-4,5,1,.,.
COc1cccc(/C=C2/CCC(CN(C)C)C2=O)c1 (stereo not drawn),8,-5,-25,41*,-22,71*
CCCNC(=O)c1nnsc1S(=O)c1ccc(Cl)cc1 (stereo not drawn),1,1,2,95*,-4,90*
CCN1C(=O)/C(=C/C=C2/Sc3ccc4ccccc4c3N2CCO)SC1=S,5,-61,-65,44*,-19,-3
Cc1ccc(CNC(=O)Nc2ccccc2)c(C)c1,-2,1,-4,3,-13,.
NC(=O)N/N=C/c1ccc(-c2ccc([N+](=O)[O-])cc2)o1,1,11,-1,13,5,.
COc1cc(CNc2ccc3[nH]c(=O)[nH]c3c2)ccc1OCc1ccccc1F,3,3,10,29*,10,10
COc1ccc(NC(=O)CN2C(=O)S/C(=C/c3cccn3-c3ccc(C(=O)O)cc3)C2=O)cc1,24,-4,13,1,-8,.
O=C(c1ccc(-c2ccccc2)cc1)N1CCCC1,-3,-2,0,3,-3,.
CN1/C(=C/C(=O)C2CCC2)Sc2ccccc21,3,-5,3,63*,0,2
O=C1c2ccccc2-c2c1cccc2C(=O)N1CCN(C(=O)c2ccco2)CC1,5,7,-2,3,7,.
CCCCCCN1CCS(=O)(=O)N(Cc2ccc(F)cc2)C(C(=O)OC)C1 (stereo not drawn),3,-2,-8,6,.,.
O=C(COc1ccccc1)Nc1nc(-c2ccncc2)cs1,6,-7,-11,35*,-13,34*
C[C@@H]1C=C(C(=O)NCc2nc3ccccc3[nH]2)O[C@H](OCCCCO)C1,0,5,9,47*,5,33*
Cc1cccc(NC(=O)C2CCN(C(=O)c3ccc(F)cc3)CC2)n1,-4,-2,1,3,4,.
SMILES,rCAG binder,SIAE primary,mABHD4 FP,PRMT1 inh,HTRA1 inhibitor,PRMT1 confirm
O=C(O)c1cccc(-c2ccc(/C=N/NC(=O)C3COc4ccccc4O3)o2)c1 (stereo not drawn),18,3,3,3,1,.
COc1ccc(CNC(=O)CSc2nccn(-c3ccc(F)c(F)c3)c2=O)cc1,3,6,7,33*,-4,27*
COC(=O)[C@@]1(Sc2ccc(C)cc2)CC(=O)N(c2ccc(Cl)cc2)[C@@H]1c1ccccc1,3,-6,1,0,.,.
CC1(C)CC(=O)C(C=Nc2cccnc2/N=C/C2=C(O)CC(C)(C)CC2=O)=C(O)C1,-10,3,7,25*,2,-2
C[C@H](O)[C@@H]1CN2CCc3c([nH]c4ccccc34)[C@@H]2C[C@@H]1N(C)C(=S)NCCc1ccccc1,6,2,2,49*,.,11
O=C(O)CCCC(=O)Nc1ccc(OCc2nc3ccccc3s2)cc1,4,-4,-2,26*,1,7
O=[N+]([O-])c1cccc(-c2ccc(CN3CCN(c4ccccc4)CC3)o2)c1,4,-9,-8,6,-3,.
COC(=O)[C@]12C[C@H](CC(=O)NCC34CC5CC(CC(C5)C3)C4)C(=O)N(Cc3ccccc3)C1=C[C@H](C(C)(C)C)O[C@@H]2C,8,-5,-4,0,.,.
NC(=O)SCC(=O)Nc1ccc(Cl)cc1,6,4,-21,65*,5,88*
Cc1ccccc1C(=O)NNC(=S)NC(=O)COc1ccccc1,0,7,-8,44*,1,9
O=C(Nc1ccccn1)C1CCN(S(=O)(=O)c2ccc(Cl)cc2)CC1,-3,7,-3,1,-4,.
O=C(CCCCCCCC(=O)N1CCCCCC1)N1CCCCCC1,-3,-5,-3,1,3,.
O=C(NC1CCCN(CCc2ccccc2)C1)c1c(F)cccc1F (stereo not drawn),-5,3,-3,-4,-2,.
NC(=O)CSc1ccc(-c2ccc(F)cc2)nn1,-3,6,2,-2,-1,.
Cc1ccc(NC(=O)Cn2c(O)c(N=NS(=O)(=O)c3ccc(C)cc3)c3ccccc32)cc1,12,-2,-3,29*,-8,23*
CCCC[C@@H](CCCc1ccc(F)cc1)CCC(=O)N(c1ccccc1)c1ccccc1,6,-4,0,1,.,.
COC(=O)C1CN(Cc2cn(CCC3OCCO3)nn2)CCS(=O)(=O)N1Cc1ccccc1 (stereo not drawn),1,0,4,-2,.,.
Cc1nnc(SCC2=C(C(=O)O)N3C(=O)C(NC(=O)Cn4ncc(Cl)c4C)C3SC2)s1 (stereo not drawn),18,4,-7,50*,3,37*
CCCCc1c(O)nc(SCC(=O)NC(C)(C)C)n(-c2ccccc2C)c1=O,-2,9,-4,27*,7,6
Cc1cc2c(c(=O)o1)[C@@]1(C(=O)N(C)c3ccccc31)C1=C(CC3(CCCCC3)OC1=O)O2,-2,6,2,1,.,.
COc1cccc(C(=O)N[C@@H](Cc2cccnc2)C(=O)N2CCC[C@H]2C(=O)NCc2ccccc2)c1,-1,10,-5,-1,.,.

# Screening results from PubChem BioAssay.
